This passage reports yeast fitness results from the RNAGym collection of RNA variant scans (doi:10.1126/science.aae0568).

B1: tRNA (parent)
chain: GUUCCGUUGGCGUAAUGGUAACGCGUCUCCCUCCUAAGGAGAAGACUGCGGGUUCGAGUCCCGUACGGAACG

Variants at the floor of the assay were thinned out. Some results are limits rather than exact numbers.

In the series the parent is B1. As to the kind of experiment: yeast fitness relative to wild type (ratio to wild type); higher = fitter; tRNA-Arg(CCU), competitive growth, 37 C, YPD. Summed up:
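A pool of Saccharomyces cerevisiae strains, each with a tRNA-Arg(CCU) gene variant at the native genomic locus, was competed in YPD at 37°C for 24 hours across six parallel replicates. The variants had been chemically synthesised at a 3% per-site mutation rate over 69 sites, and gene amplicons before and after competition were read by 100-nucleotide paired-end sequencing. Darwinian fitness relative to wild type rested on changes in genotype frequencies. Genotypes required ≥ 100 starting reads, and estimates < 0.5 were set to 0.5.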
GUUCCGUCGGCGUAAUGGUGACGCGUCUCCCUCCUAAGGAGAAGACUGCGGGUUCGAGUCCCGUAUGGAACG [U8C A20G C66U]: the yeast fitness was 0.624.

Take GUACCGUUGGCGUAAUGGGAACGCAUCUCCCUCCUAAGGAGAAGACUGCGGGUUCGAGUCCCGUACAGAACG [U3A U19G G25A G67A]: the yeast fitness is 0.56. The result for GUUCCGUUGGCGUAAUGGUAACGCGUCUCCCUCCUAAGGAGAAGACUCCGGGUUCGAGUCCCGUACGGAUCG [G48C A70U] reads 1; that for GUUGCGUUGGCGUAAUGGUUAGGCGUCUCCCUCCUACGGAGACGACUGCGGGUUCGAGUCCCGUGCGGAACG [C4G A20U C22G A37C A43C A65G], no more than 0.5.

In the case of GUUCUGUUCGCGUAAUGGUAACGCGUCUCCCUCCUGAGGAGAAGACUGCGGGUUCGAGUGCCGUACGGAGCG [C5U G9C A36G C60G A70G], the yeast fitness is no more than 0.5. Regarding GUUCCGUUGGCGUAAUGGUAACGCGUCUCCCUCCUAAGGAGAAGACUACGGGUUCGAGUCCCGUACAGAACG [G48A G67A], the yeast fitness came to 0.91. The figure for GUUCGGUUGGCGUAAUGGUAACGCGUCUCCCUCCUAAGGAGUAGACUGCGGGUUCGAGUCCCGUACGAAACG [C5G A42U G68A] is 0.582. For GUUCCGGUGGUGUAAAGGUAACGCGUCUCCCUCCUAAGGAGAAGACUGCGGGUUCGAGUCCCGUACGGAACG [U7G C11U U16A], the yeast fitness was found to be 0.518.

For GUUCCGUUGGCGUAACGGUACCGCGUCUCCCUCCUAGGGAGAAGACUGCGGGUUAGAGUCCCGUACGGAACG [U16C A21C A37G C55A], the yeast fitness was no more than 0.5. As for GUUCCGUCGGCGUCAUGGUAACGCGUGUCCCUCCUAAGGAGAAGAGUGCGGGUUCGAGUCCCGUGCGGAACG [U8C A14C C27G C46G A65G], the yeast fitness was no more than 0.5. The figure for GUUCCGUUGGCGUAAUGGUAACGCGUCUCCCUCCUAAGGAGAAGACUGGGGCUUCGAGUCCCGUACGGAACG [C49G G52C] is 0.664; for GUUCCGUUGGCGUAAUGGUAACGCGUCUCCCUCUUAAGGAGAAGACUGCGUGUUCGAGUUCUGUCCGGGACG [C34U G51U C60U C62U A65C A69G] it is no more than 0.5. The result for GAUCCGUUGGCGUAAUGGUAACGCGUCCCCCUCCUAAGGAGAAGACUGCGGGUUCGAGUCCCGUACGGAACG [U2A U28C] reads 0.835.

For the variant GUUCCGUUGGCGUAAUGGUAACGCGUCUCCCUCCUAAGGACAAGACUGCGGGUUCGAGUCCUGUACGGCACG [G41C C62U A69C], the yeast fitness came out at 0.619.

For GUUCCGUUGGCGUAAUGGUAACGCGUCUCCCUCCUAAGGAGAAGACUGCGGGUUCGAGUCGCGUGCGGAACG [C61G A65G], the yeast fitness amounted to 0.713. The result for GGUCCGUUGGUGUAAUGGUAACGCGUCUCUCUCCUAAGGAGAAGACUGCGGGUUAGAGUCCCGUCCGGAACG [U2G C11U C30U C55A A65C] reads no more than 0.5. The result for GUUCCGUUGCCGUAAUGGUGACGUGUCUCCCUCCUAACGAGAAGACUGCGGGGUCGAGUCCCGUACGGAACG [G10C A20G C24U G38C U53G] reads no more than 0.5; that for GAUCCGUUGGCGUAAUGGUAACGCGUCACCCUCCUACGGAGAAGACUGCGGGUUCGAGUCCCGUAUGGAACG [U2A U28A A37C C66U], no more than 0.5. The figure for GUUCCGUUGGAGUAAUGGUAACGCGUCUCCCUCCGAAGGAGAAGACUGCGGGUUCGAGUCCCGUACGGAACG [C11A U35G] is 0.514; for GUUCCGUUGGCGUAAUGGUAAUGCGUCUCCCUCCUAAGGAGAAGACUGCGGGUUCGAGUCCCGAACGGAACG [C22U U64A] it is 0.837; for GAUCGGUUGGCGUAAUGGUAACGCGUCUCCCUCCUAAGGAAAUGACUGCGGGUGCGUGUCCCGUACGGAACG [U2A C5G G41A A43U U54G A57U] it is no more than 0.5.

Take GUUCCGUUGGCGUAAUGGUUACGCGUCACCCUUCUAAGGAGAAGACUGCGGGUUCGAGUCCCGUACGGAACG [A20U U28A C33U]: the yeast fitness is no more than 0.5. The result for GUUCCGUUGGCGUAAUGGUAACGCAUCUCCGUCCUAAGGAGAAGACUGCGGGUUCGAGUCCCGUACGGAACG [G25A C31G] reads 0.906; that for GUUCCGUUAGCGUAAUGGUAACGCGUCUCCCUCUUAAGGAGAAGACUGCGGGUUCGAGUCCCGUACGGAACG [G9A C34U], 0.793.

Take GUUCCGUUGGCGUAAAGGUAACGCGUCUCCCACCUAAGGCGAAGACUGCGGGUUCGAGUCCUGUACGGAACG [U16A U32A A40C C62U]: the yeast fitness is no more than 0.5.

Consider GUUCCGUUGGCGUAAUGGUAACGCGUCCCCUUCCUAAGGAGAAGACUGCGGGUUCGAGUUCCGUACGGAACG [U28C C31U C60U], for which the yeast fitness was no more than 0.5. The result for GUUCCGUUGGCGUAAUGGUGAUGCGUCUCCCUCCUAAGGAGAAGACUGCGGGUUCGAGUCCCGUACUGAACG [A20G C22U G67U] reads 0.559.

Regarding GUUCCGUUGGUGUAAUGGUCACGCGUCUACUCCCUAAGGAGAAGACUGCGGGUUCGAGUCCCGUCCGGAACG [C11U A20C C29A C31U U32C A65C], the yeast fitness is no more than 0.5. The figure for GUUCAGUUGGCGUAAUGGUAACGCGUCUGCCUCCUAGGGAAAUGACUGCGGGUUCGAGUCCCGUACGGAACG [C5A C29G A37G G41A A43U] is no more than 0.5.

GCUCCGUUGGUGUAAUGGUAACGCUUCUUCCUCCUAAGAAGAAGACUGCGGGUUCGAGUCCCGUACGGAACG [U2C C11U G25U C29U G39A]: the yeast fitness is no more than 0.5. The result for GUUCCGUUGGCGUAAUGGUAACGCGUCUCCCUCCUAAGGAGAAGAUUGCGGGUUCGAGUCCCGUAGGGAACG [C46U C66G] reads 0.949; that for GUUCCGUUAGCGUAAUGGUAACGCGUCUACCUCCUAGGGAGAAGACUGCGGGUUCGAAUCCCGUACGGAACG [G9A C29A A37G G58A], 0.571; that for GUUCCGUUGGCGUAAUGGUAACGCGUCUGCCUCCUAAGGAGAGGCCUGCGGGUUCGAGUCCCGUACGGAACG [C29G A43G A45C], no more than 0.5. The figure for GUUCCGUUGGCGUAAUAGUAACGCGUCCCCCUCCUAAGGAGCAGACUGCGGGUUCGAGUCCUGUACGGAUCG [G17A U28C A42C C62U A70U] is no more than 0.5; for GUUCCGUUGGCGUAUUGGUAACGAGUCUCCCUCCUAAGGAGAAGACUGCGGGUUUGAGCCCCGUACGGAACG [A15U C24A C55U U59C] it is 0.526; for GUUCCGUUGGUGUAAUGCUAACGGGUCUCCCUCCUAAGGAGAAGAAUGCGGGUUCGAGUCCCGUACGGAACG [C11U G18C C24G C46A] it is 0.537.

For the variant GUUCCGUUGGCGUCAUGGUAACGCGUCUCCCUCCUAAGGAGAAGAUUGCGGGUUCGAGUCCCGUACGGAACG [A14C C46U], the yeast fitness was 0.915.
